Bioassay records (PubChem BioAssay)
MC4R antagonist: human MC4R antagonism in cAMP assay | AID 540295 | 0.48% of 360,000 active | MC4R-expressing cells, MTII-stimulated cAMP, LANCE TR-FRET | inhibition, % at 6.5 µM;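 active = inhibition above its plate's cutoff, the mean of tested wells on that plate plus 3 SD, cut at about 29% in these data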;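 note: 0% = Melanotan II alone and 100% = Melanotan II plus saturating MCL0020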
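Material: U2OS-MC4R stable cell line | Reagent: Melanotan II challenge after compound preincubation | Doses: One concentration, 6.5 µM nominal | Incubation: 30-min compound preincubation, 1-h Melanotan II challenge, 1-h detection, room temperature | Signal: TR-FRET cAMP assay | Replicates: One well per compound, no replicates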
AHR activator: activators of human aryl hydrocarbon receptor | P35869 | AHR-responsive luciferase reporter cells, luminescence | activation, % at 5 µM | 2.5% of 320,000 active | AID 2796; in the data active = activation above about 47%;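 note: 0% = vehicle wells and 100% = reference agonist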
HTR2A ag: agonists of mouse serotonin 5-HT2A receptor (HTR2A). 0.66% of 360,000 active. CHO-K1 mHTR2A beta-arrestin complementation, luminescence; percent of 30 µM serotonin response. activation, % at 7.6 µM. P35363;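 active = activation above a run cutoff, the mean activation of all tested compounds plus 3 SD, cut at about 14% in these data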;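 note: 0% = plate median of compound wells and 100% = 30 µM serotonin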
Target sequence (P35363 whole entry, looked up): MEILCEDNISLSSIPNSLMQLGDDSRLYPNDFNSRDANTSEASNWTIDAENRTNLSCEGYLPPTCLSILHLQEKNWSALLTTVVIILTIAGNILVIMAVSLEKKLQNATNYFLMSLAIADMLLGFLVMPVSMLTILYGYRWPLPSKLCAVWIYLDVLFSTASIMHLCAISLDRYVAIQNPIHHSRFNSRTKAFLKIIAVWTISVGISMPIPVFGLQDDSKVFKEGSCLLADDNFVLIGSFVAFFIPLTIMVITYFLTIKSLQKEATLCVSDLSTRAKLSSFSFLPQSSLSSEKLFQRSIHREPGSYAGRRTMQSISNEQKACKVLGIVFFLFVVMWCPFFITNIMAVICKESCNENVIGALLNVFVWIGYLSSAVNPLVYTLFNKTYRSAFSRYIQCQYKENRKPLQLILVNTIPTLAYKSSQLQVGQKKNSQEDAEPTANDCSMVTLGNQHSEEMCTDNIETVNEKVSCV
MC4R ag barr: agonists of human melanocortin 4 receptor (MC4R) beta-arrestin. P32245. U2OS MC4R beta-arrestin complementation, luminescence; percent of melanotan II response, DMSO zero. activation, % at 8.9 µM. 0.98% of 360,000 active;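 active = activation above a per-plate cutoff, the mean activation of sample wells on that plate plus 3 SD, cut at about 8% in these data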
FXN GAA850 act: activators of GAA850 frataxin (FXN) promoter; HEK293 lucGAA850 FXN promoter luciferase reporter, 24 h; percent of 10 µM SAHA response; activation, % at 6 µM; 0.56% of 360,000 active; AID 540364;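 active = activation above the average of all compounds screened plus 3 SD, cutoff fixed separately per campaign, cut at about 7.5% in these data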;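 note: 0% = DMSO wells and 100% = 10 µM SAHA wells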
AHR act cf: confirmation of human aryl hydrocarbon receptor activators; activation, % at 9 µM; human cells, AHR-responsive luciferase reporter, luminescence; shares compounds with AHR activator; 87% of 2,300 active; in the data active = activation above about 49%;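 note: HepG2 hepatoma cells carrying a DRE-driven firefly luciferase reporter; 0% = vehicle wells and 100% = reference agonist wells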
PXR counter: activates human PXR in AHR activator counter-screen. AID 434939. shares compounds with AHR activator. activation, % at 11.6 µM. 88% of 2,300 active. cell-based PXR reporter, luciferase luminescence; in the data active = activation above about 11%;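 note: human hepatoma DPX-2 cells expressing full-length human PXR; 0% = DMSO and 100% = reference agonist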
* = called active by the depositor; · = not tested or not shown. Sampled rows, rich in hits. Any-hit rate of the full collection: about 4.7%.

SMILES	MC4R antagonist	AHR activator	HTR2A ag	MC4R ag barr	FXN GAA850 act	AHR act cf	PXR counter
Cc1c(C(=O)N2CCCCC2C)sc2ncnc(N3CCc4ccccc4C3)c12 (stereo not given)	-4	5	1	1	3	·	·
C=CCNc1nc(N)c([N+](=O)[O-])c(Nc2cccc(Cl)c2)n1	2	89*	-2	4	6	132*	13*
Cc1cc(Br)ccc1NC(=O)CN(C)C(=O)C1=COCCO1	13	2	0	-1	-1	·	·
C[C@H]1COc2cccc(N3CCC[C@H]3CO)c2S(=O)(=O)N1	·	·	1	·	·	·	·
COCCCNC(=O)c1cccn2c(=O)c3cc4ccccc4cc3nc12	-12	92*	-2	9.1*	-3	147*	13*
CC1(C(=O)NCc2cccs2)Cc2c(-c3ccccc3)ccnc2O1 (stereo not given)	-12	·	-1	-2	-7	·	·
Cc1nnc(SC(C)C)n(N)c1=O	12	-2	-1	3	-1	·	·
CC(C)Cn1c(/C=N/Nc2nc3ccccc3[nH]2)nc2ccccc21	6	·	-8	-4	4	·	·
Cc1ncoc1C(=O)NC1CCCc2c1cnn2-c1ccc(C(C)(C)C)cc1 (stereo not given)	8	·	4	-2	-5	·	·
O=C(Nc1ccc(Br)cc1)c1cccc(N2C(=O)C3CCCCC3C2=O)c1 (stereo not given)	6	114*	2	-3	-1	19	18*
N#C/C(=C(\O)c1cc(Cl)sc1Cl)c1nc2ccccc2[nH]1	12	89*	0	0	0	161*	13*
CCCC(=O)Nc1ccc(Cl)c(NC(=O)c2ccco2)c1	-2	0	-3	4	-2	·	·
COC(=O)c1c(C)nc2ccccc2c1C(=O)O	3	3	10	0	2	·	·
COc1ccccc1-c1nnc(NC(C)=O)s1	3	82*	6	3	2	59*	·
CN(C)CCCNc1nc(-c2ccc(Cl)cc2)nc2ccccc12	6	114*	-7	0	4	77*	26*
Cc1ccc(C)c(Nc2nc(-c3cccnc3)cs2)c1	5	82*	-2	-3	5	90*	26*
O=C(Nc1ccc(Cl)cc1)Nc1ccon1	-8	97*	0	0	-2	76*	14*
NC(=O)C1CCCN(Cc2ccc3ccccc3c2)C1 (stereo not given)	-2	1	-2	-1	1	·	·
O=C(NCc1ccccc1)C1CCCN(C(=O)c2ccc(F)cc2)C1 (stereo not given)	-2	·	1	-2	-1	·	·
COc1ccc2c(=O)cc(CO)oc2c1	22	9	0	3	0	·	·
O=S(=O)(NNc1ncc(C(F)(F)F)cc1Cl)c1ccc(F)cc1F	12	114*	-1	-3	0	103*	·
Cc1cc(C)nc(N/N=C/C2=C(N3CCOCC3)C(=C\c3ccc(Cl)cc3)/CC2)n1	8	90*	-3	-4	3	126*	12*
O=C(Nc1ccc(C(=O)O)cc1)/C(=C\c1ccc([N+](=O)[O-])cc1)NC(=O)c1ccco1	-7	·	0	1	0	·	·
COc1ccc(C(=O)N/C(N)=N/c2nc3ccccc3o2)cc1	6	41	0	8	1	·	·
C/C(CC(=O)Nc1cc(Cl)ccc1Cl)=N\NC(N)=S	7	84*	2	0	2	2	14*
SMILES	MC4R antagonist	AHR activator	HTR2A ag	MC4R ag barr	FXN GAA850 act	AHR act cf	PXR counter
C[n+]1c2n(c3ccccc31)N=C(c1ccccc1)CS2	8	69*	-4	-2	2	52*	32*
C=CCSc1nnc(NC(=O)CCNC(=O)c2ccccc2Cl)s1	5	·	1	-1	-1	·	·
COc1cc(/C(O)=C(\C#N)c2nc3ccccc3[nH]2)cc(OC)c1OC	26	·	-1	0	0	·	·
N#Cc1c(SCC(N)=O)nsc1SCc1ccc(Cl)cc1	6	80*	-1	1	0	84*	36*
Cc1cccc2c1ncc1c(=O)n(-c3ccccc3)[nH]c12	-8	136*	-1	0	4	129*	32*
COc1ccccc1CNC(=O)C1(C)CCN1Cc1ccc2ccccc2c1 (stereo not given)	5	·	-6	-1	2	·	·
Clc1ccccc1-c1nc(-c2ccc(Br)o2)no1	5	100*	-2	2	4	108*	43*
O=C(CC1Nc2ccccc2NC1=O)Nc1ccc2c(c1)OCO2 (stereo not given)	-6	153*	-7	-1	3	137*	24*
O=C(COC(=O)c1ccc(Br)o1)Nc1nc2ccccc2s1	1	24	0	-1	1	·	·
CCOC(=O)N1CCC(NCCNC(=O)c2ccc(F)c(F)c2)CC1	8	0	-4	0	0	·	·
Cc1ccc(F)c(S(=O)(=O)NC(=O)C2(C)CCN2C(=O)c2ccc(C3CCCCC3)cc2)c1 (stereo not given)	15	·	6	-1	1	·	·
Cc1ccc(Nc2nc(-c3cccnc3)cs2)cc1Cl	11	45	-3	0	7	·	·
C/C(=N/Nc1nc(-c2ccc(Cl)cc2)cs1)c1cccs1	8	104*	-1	0	0	132*	17*
Clc1ccsc1-c1csc(-c2cccnc2)n1	-9	85*	-1	-1	1	142*	25*
Cc1nc(N)sc1-c1csc(Nc2ccccc2)n1	3	81*	-6	-1	2	147*	20*
O=C(N[C@@H](Cc1ccccc1)C(=O)OCC(=O)N1CCOCC1)c1cccs1	13	12	-2	-1	0	·	·
CCOC(=O)C1(Cc2ccc(OC)cc2)CCN(C(=O)c2cc3ccccc3[nH]2)CC1	1	105*	-7	0	5	89*	40*
O=c1[nH]c(SCc2ccccc2Cl)nc2c1cnn2-c1ccccc1	-9	117*	-4	9.3*	-2	77*	105*
Cc1nc(NC2CCCCC2)c2nnn(Cc3ccccc3Cl)c2n1	11	3	2	5	3	·	·
O=C(c1ccccn1)N1N=C2/C(=C/c3ccc(F)cc3)CCCC2C1c1ccc(F)cc1 (stereo not given)	10	94*	0	1	0	95*	49*
CCOC(=O)c1cnn(-c2nc(-c3ccccc3)cs2)c1C(F)(F)F	6	-3	6	0	2	·	·
COc1ccccc1-c1nnc(NC(=O)C(C)C)s1	11	84*	5	-2	5	123*	16*
